Test results from ChEMBL document CHEMBL2417516, “Metallo-β-lactamase inhibitory activity of 3-alkyloxy and 3-amino phthalic acid derivatives and their combination effect with carbapenem” (Bioorg Med Chem, 2013).
≈ marks a conversion by molar mass, not a printed value. One block for each compound: values may come before it. Calls of active or inactive are those of the source. No cut-off for these calls is given here.

Legend:
Pseudomonas aeruginosa [1] = test: Antibacterial activity against Pseudomonas aeruginosa clinical isolates producing IMP-1 by microbroth dilution method in presence of ceftazidime; type: functional, organism-based
Outline: (§1)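 Minimum inhibitory concentrations were determined by broth microdilution following CLSI guidance, with Mueller–Hinton II broth as the test medium.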

Pseudomonas aeruginosa [2] = test: Antibacterial activity against Pseudomonas aeruginosa clinical isolates producing IMP-1 by microbroth dilution method in presence of meropenem; type: functional, organism-based; outline: as §1
Pseudomonas aeruginosa [3] = test: Antibacterial activity against Pseudomonas aeruginosa clinical isolates producing IMP-1 by microbroth dilution method in presence of biapenem; type: functional, organism-based; outline: as §1
Pseudomonas aeruginosa [4] = test: Antibacterial activity against Pseudomonas aeruginosa PAO1 pMS363 at 50 ug/ml by microbroth dilution method in presence of biapenem; type: functional, organism-based
Pseudomonas aeruginosa [5] = test: Antibacterial activity against mexAB-deleted Pseudomonas aeruginosa KG5002/pMS363 at 50 ug/ml by microbroth dilution method in presence of biapenem; type: functional, organism-based
Metallo beta-lactamase = Metallo beta-lactamase (Pseudomonas aeruginosa, UniProt Q6TUJ4); test: Inhibition of carbapenems-resistant Pseudomonas aeruginosa MSC15369 metallo-beta-lactamase IMP1 expressed in Escherichia coli DH5[alpha] using nitrocefin as substrate after 20 mins by spectrophotometry
Outline: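 IMP-1 was expressed in E. coli DH5 with 0.5 mM IPTG induction for 3 h at room temperature, and the soluble enzyme was purified from cell extracts on Ni-NTA. Inhibitors were incubated with 1.0 nM IMP-1 for 20 min at room temperature, and IC50 values were determined.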

Pseudomonas aeruginosa [6] = test: Antibacterial activity against Pseudomonas aeruginosa PAO1 pMS363 by microbroth dilution method; type: functional
Outline: (§2)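 MIC determined by broth microdilution following CLSI guidance, with Mueller–Hinton II broth as the test medium.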

Pseudomonas aeruginosa [7] = test: Antibacterial activity against mexAB-deleted Pseudomonas aeruginosa KG5002/pMS363 by microbroth dilution method; type: functional; outline: as §2

Sequence of Metallo beta-lactamase (Q6TUJ4 whole entry): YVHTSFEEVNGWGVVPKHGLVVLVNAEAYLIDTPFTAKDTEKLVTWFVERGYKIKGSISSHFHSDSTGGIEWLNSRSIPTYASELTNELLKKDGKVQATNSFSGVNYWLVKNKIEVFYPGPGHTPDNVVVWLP

SMILES: O=C(O)c1cccc(N2CCC(O)CC2)c1C(=O)O
Activity (Pseudomonas aeruginosa [1]): Dose-dependent effect
Activity (Pseudomonas aeruginosa [2]): Dose-dependent effect
Activity (Pseudomonas aeruginosa [3]): Dose-dependent effect
Activity (Pseudomonas aeruginosa [4]): Active
Activity (Pseudomonas aeruginosa [5]): Active
IC50 (Metallo beta-lactamase): 2.7 µM

SMILES: CCCCNc1cccc(C(=O)O)c1C(=O)O
IC50 (Metallo beta-lactamase): 13.1 µM

SMILES: O=C(O)c1cccc(N2CCCCC2)c1C(=O)O
Activity (Pseudomonas aeruginosa [4]): Active
Activity (Pseudomonas aeruginosa [5]): Active
IC50 (Metallo beta-lactamase): 10.8 µM

SMILES: COc1cccc(C(=O)O)c1C(=O)O
IC50 (Metallo beta-lactamase): 142 µM

SMILES: CN(C)c1cccc(C(=O)O)c1C(=O)O
Activity (Pseudomonas aeruginosa [4]): Active
Activity (Pseudomonas aeruginosa [5]): Active
IC50 (Metallo beta-lactamase): 94.5 µM

SMILES: O=C(O)c1cccc(N2CCCC(CO)C2)c1C(=O)O (stereo not given)
Activity (Pseudomonas aeruginosa [4]): Active
Activity (Pseudomonas aeruginosa [5]): Active
IC50 (Metallo beta-lactamase): 2.1 µM

SMILES: O=C(O)c1cccc(OCCCC2CCCCC2)c1C(=O)O
Activity (Pseudomonas aeruginosa [4]): inactive
IC50 (Metallo beta-lactamase): 2 µM

SMILES: O=C(O)c1cccc(OCCO)c1C(=O)O
Activity (Pseudomonas aeruginosa [4]): Active
Activity (Pseudomonas aeruginosa [5]): Active
IC50 (Metallo beta-lactamase): 47.8 µM

SMILES: O=C(O)c1cccc(-c2ccc(O)cc2)c1C(=O)O
IC50 (Metallo beta-lactamase): 1.55 µM

SMILES: O=C(O)CCCCOc1cccc(C(=O)O)c1C(=O)O
Activity (Pseudomonas aeruginosa [4]): Active
IC50 (Metallo beta-lactamase): 18.8 µM

SMILES: O=C(O)c1cccc(N2CCCC(O)C2)c1C(=O)O (stereo not given)
Activity (Pseudomonas aeruginosa [4]): Active
Activity (Pseudomonas aeruginosa [5]): Active
IC50 (Metallo beta-lactamase): 2.7 µM

SMILES: O=C(O)c1cccc(OCCCO)c1C(=O)O
Activity (Pseudomonas aeruginosa [4]): Active
Activity (Pseudomonas aeruginosa [5]): Active
IC50 (Metallo beta-lactamase): 21.4 µM

SMILES: O=C(O)c1cccc(O)c1C(=O)O
IC50 (Metallo beta-lactamase): > 300 µM

SMILES: O=C(O)c1cccc(OCc2ccccc2)c1C(=O)O
IC50 (Metallo beta-lactamase): 7.4 µM

SMILES: O=C(O)c1cccc(N2CCC(CCO)CC2)c1C(=O)O
Activity (Pseudomonas aeruginosa [4]): Active
Activity (Pseudomonas aeruginosa [5]): Active
IC50 (Metallo beta-lactamase): 25.6 µM

MIC (Pseudomonas aeruginosa [6]): 64 µg/mL (≈ 183 µM)
MIC (Pseudomonas aeruginosa [7]): 64 µg/mL (≈ 183 µM)
SMILES: C[C@@H](O)[C@H]1C(=O)N2C(C(=O)[O-])=C(SC3Cn4cnc[n+]4C3)[C@H](C)[C@H]12 (stereo not given in full) [BIAPENEM]

SMILES: O=C(O)c1cccc(N2CCC(O)(c3ccccc3)CC2)c1C(=O)O
Activity (Pseudomonas aeruginosa [4]): Active
Activity (Pseudomonas aeruginosa [5]): Active
IC50 (Metallo beta-lactamase): 2.3 µM

SMILES: Nc1cccc(C(=O)O)c1C(=O)O
IC50 (Metallo beta-lactamase): 300 µM

SMILES: COC1CCN(c2cccc(C(=O)O)c2C(=O)O)CC1
Activity (Pseudomonas aeruginosa [4]): Active
Activity (Pseudomonas aeruginosa [5]): Active
IC50 (Metallo beta-lactamase): 3.7 µM

SMILES: O=C(O)c1cccc(N2CCC(CO)CC2)c1C(=O)O
Activity (Pseudomonas aeruginosa [4]): Active
Activity (Pseudomonas aeruginosa [5]): Active
IC50 (Metallo beta-lactamase): 2.6 µM

SMILES: O=C(O)c1cccc(N2CCCC2)c1C(=O)O
Activity (Pseudomonas aeruginosa [4]): Active
Activity (Pseudomonas aeruginosa [5]): Active
IC50 (Metallo beta-lactamase): 2.8 µM

SMILES: O=C(O)c1cccc(OCCCc2ccccc2)c1C(=O)O
Activity (Pseudomonas aeruginosa [4]): inactive
Activity (Pseudomonas aeruginosa [5]): Active
IC50 (Metallo beta-lactamase): 1.7 µM

SMILES: CCCCOc1cccc(C(=O)O)c1C(=O)O
IC50 (Metallo beta-lactamase): 5.1 µM
